Tests used:
Type in all cases: functional
[1] = Growth inhibition of human MOLT4 cells after 48 hrs by SRB assay; conditions: MOLT-4, 48 h
Summary of the method: (§1)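 NCI-60 panel screen. Cells exposed for 48 h to five concentrations (10−4, 10−5, 10−6, 10−7 and 10−8 M). Sulforhodamine B optical density is read just before compound addition (time zero) and after 48 h, for both treated and vehicle-control wells. Percent growth is calculated against control. GI50 is the concentration giving a 50% reduction in net cell growth relative to cell numbers on day 0.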

[2] = Growth inhibition of human Hs578T cells after 48 hrs by SRB assay; conditions: Hs-578T; summary of the method: as §1
[3] = Growth inhibition of human SF295 cells after 48 hrs by SRB assay; conditions: SF-295, 48 h; summary of the method: as §1
MDA-MB-468 = test: Growth inhibition of human MDA-MB-468 cells after 48 hrs by SRB assay; conditions: MDA-MB-468, 48 h; summary of the method: as §1
[4] = Growth inhibition of human HOP92 cells after 48 hrs by SRB assay; conditions: HOP-92, 48 h; summary of the method: as §1
786-0 = test: Growth inhibition of human 786-0 cells after 48 hrs by SRB assay; conditions: 786-0, 48 h; summary of the method: as §1
UACC-62 = test: Growth inhibition of human UACC62 cells after 48 hrs by SRB assay; conditions: UACC-62, 48 h
Summary of the method: (§2)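 NCI-60 panel cells; preliminary single-dose screen at 10−5 M, then five-dose testing at 10−4 to 10−8 M (tenfold steps) with 48 h exposure. SRB-stained optical density read before compound addition (time zero), after 48 h with compound, and with vehicle control. Percent growth is calculated against control. GI50 is the concentration giving 50% reduction in net growth relative to day-0 cell number.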

CAKI-1 = test: Growth inhibition of human Caki1 cells after 48 hrs by SRB assay; conditions: CAKI-1, 48 h; summary of the method: as §1
IGROV-1 = test: Growth inhibition of human IGROV1 cells after 48 hrs by SRB assay; conditions: IGROV-1, 48 h; summary of the method: as §1
[5] = Growth inhibition of human HCC2998 cells after 48 hrs by SRB assay; conditions: HCC 2998, 48 h; summary of the method: as §1
NCI-H23 = test: Growth inhibition of human NCI-H23 cells after 48 hrs by SRB assay; conditions: NCI-H23, 48 h; summary of the method: as §1
SK-OV-3 = test: Growth inhibition of human SKOV3 cells after 48 hrs by SRB assay; conditions: SK-OV-3, 48 h; summary of the method: as §1
HOP-62 = test: Growth inhibition of human HOP62 cells after 48 hrs by SRB assay; conditions: HOP-62, 48 h; summary of the method: as §1
[6] = Growth inhibition of human BT549 cells after 48 hrs by SRB assay; conditions: BT-549, 48 h; summary of the method: as §1
KM12 = test: Growth inhibition of human KM12 cells after 48 hrs by SRB assay; conditions: KM12, 48 h; summary of the method: as §1
NCI-H226 = test: Growth inhibition of human NCI-H226 cells after 48 hrs by SRB assay; conditions: NCI-H226, 48 h; summary of the method: as §1
UACC-257 = test: Growth inhibition of human UACC257 cells after 48 hrs by SRB assay; conditions: UACC-257, 48 h; summary of the method: as §2
MDA-MB-435 = test: Growth inhibition of human MDA-MB-435 cells after 48 hrs by SRB assay; conditions: MDA-MB-435, 48 h; summary of the method: as §1
SNB-19 = test: Growth inhibition of human SNB19 cells after 48 hrs by SRB assay; conditions: SNB-19, 48 h; summary of the method: as §1
NCI-H522 = test: Growth inhibition of human NCI-H522 cells after 48 hrs by SRB assay; conditions: NCI-H522, 48 h; summary of the method: as §1
Malme-3M = test: Growth inhibition of human MALME-3M cells after 48 hrs by SRB assay; summary of the method: as §1
A498 = test: Growth inhibition of human A498 cells after 48 hrs by SRB assay; conditions: A498, 48 h; summary of the method: as §1
SW-620 = test: Growth inhibition of human SW620 cells after 48 hrs by SRB assay; conditions: SW-620, 48 h; summary of the method: as §2
UO-31 = test: Growth inhibition of human UO31 cells after 48 hrs by SRB assay; conditions: UO-31, 48 h; summary of the method: as §2
DU-145 = test: Growth inhibition of human DU145 cells after 48 hrs by SRB assay; conditions: DU-145, 48 h; summary of the method: as §1
MCF7 = test: Growth inhibition of human MCF7 cells after 48 hrs by SRB assay; conditions: MCF7, 48 h; summary of the method: as §1
HL-60(TB) = test: Growth inhibition of human HL-60(TB) cells after 48 hrs by SRB assay; conditions: HL-60, 48 h
Summary of the method: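 NCI-60 panel screen: cells were exposed to test agent at five concentrations (10−4, 10−5, 10−6, 10−7 and 10−8 M) for 48 h. Sulforhodamine B optical density was read at time zero and after exposure to compound or vehicle control, and growth percentage versus control was calculated. GI50 was taken as the concentration giving a 50% reduction in net cell growth relative to day 0 cell numbers.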

SK-MEL-2 = test: Growth inhibition of human SK-MEL-2 cells after 48 hrs by SRB assay; conditions: SK-MEL-2, 48 h; summary of the method: as §1
SF-268 = test: Growth inhibition of human SF268 cells after 48 hrs by SRB assay; conditions: SF-268, 48 h; summary of the method: as §1
TK-10 = test: Growth inhibition of human TK10 cells after 48 hrs by SRB assay; conditions: TK-10, 48 h; summary of the method: as §2
SNB-75 = test: Growth inhibition of human SNB75 cells after 48 hrs by SRB assay; conditions: SNB-75, 48 h; summary of the method: as §2
HCT-15 = test: Growth inhibition of human HCT15 cells after 48 hrs by SRB assay; conditions: HCT-15, 48 h; summary of the method: as §1
SR = test: Growth inhibition of human SR cells after 48 hrs by SRB assay; summary of the method: as §2
OVCAR-3 = test: Growth inhibition of human OVCAR3 cells after 48 hrs by SRB assay; conditions: OVCAR-3, 48 h; summary of the method: as §1
U-251 = test: Growth inhibition of human U251 cells after 48 hrs by SRB assay; conditions: U-251, 48 h; summary of the method: as §2
[7] = Growth inhibition of human LOXIMVI cells after 48 hrs by SRB assay; conditions: LOX IMVI; summary of the method: as §1
SK-MEL-5 = test: Growth inhibition of human SK-MEL-5 cells after 48 hrs by SRB assay; conditions: SK-MEL-5, 48 h; summary of the method: as §1
PC-3 = test: Growth inhibition of human PC3 cells after 48 hrs by SRB assay; conditions: PC-3, 48 h; summary of the method: as §1
HT-29 = test: Growth inhibition of human HT-29 cells after 48 hrs by SRB assay; conditions: HT-29, 48 h; summary of the method: as §1
K562 = test: Growth inhibition of human K562 cells after 48 hrs by SRB assay; conditions: K562, 48 h; summary of the method: as §1
T47D = test: Growth inhibition of human T47D cells after 48 hrs by SRB assay; summary of the method: as §2
OVCAR-8 = test: Growth inhibition of human OVCAR8 cells after 48 hrs by SRB assay; conditions: OVCAR-8, 48 h; summary of the method: as §1
MDA-MB-231 = test: Growth inhibition of human MDA-MB-231/ATCC cells after 48 hrs by SRB assay; conditions: MDA-MB-231, 48 h; summary of the method: as §1
[8] = Growth inhibition of human RXF393 cells after 48 hrs by SRB assay; conditions: RXF 393, 48 h; summary of the method: as §1
[9] = Growth inhibition of human SF539 cells after 48 hrs by SRB assay; conditions: SF-539, 48 h; summary of the method: as §1
[10] = Growth inhibition of human COLO205 cells after 48 hrs by SRB assay; conditions: COLO 205, 48 h; summary of the method: as §1
[11] = Growth inhibition of human RPMI8226 cells after 48 hrs by SRB assay; conditions: RPMI-8226, 48 h; summary of the method: as §1
[12] = Growth inhibition of human NCI-ADR-RES cells after 48 hrs by SRB assay; summary of the method: as §1
ACHN = test: Growth inhibition of human ACHN cells after 48 hrs by SRB assay; summary of the method: as §1
M14 = test: Growth inhibition of human M14 cells after 48 hrs by SRB assay; conditions: M14, 48 h; summary of the method: as §1
SK-MEL-28 = test: Growth inhibition of human SK-MEL-28 cells after 48 hrs by SRB assay; conditions: SK-MEL-28, 48 h; summary of the method: as §1
CCRF-CEM = test: Growth inhibition of human CCRF-CEM cells after 48 hrs by SRB assay; summary of the method: as §1
A549 = test: Growth inhibition of human A549/ATCC cells after 48 hrs by SRB assay; conditions: A549, 48 h; summary of the method: as §1
NCI-H460 = test: Growth inhibition of human NCI-H460 cells after 48 hrs by SRB assay; conditions: NCI-H460, 48 h; summary of the method: as §1
OVCAR-4 = test: Growth inhibition of human OVCAR4 cells after 48 hrs by SRB assay; conditions: OVCAR-4, 48 h; summary of the method: as §1
HCT-116 = test: Growth inhibition of human HCT116 cells after 48 hrs by SRB assay; conditions: HCT-116, 48 h; summary of the method: as §1
OVCAR-5 = test: Growth inhibition of human OVCAR5 cells after 48 hrs by SRB assay; conditions: OVCAR-5, 48 h; summary of the method: as §1
NCI-H322M = test: Growth inhibition of human NCI-H322M cells after 48 hrs by SRB assay; summary of the method: as §1
SN12C = test: Growth inhibition of human SN12C cells after 48 hrs by SRB assay; summary of the method: as §1

For `COc1cc(/C=C/c2cc3ccccc3o2)cc(OC)c1OC`, the GI50 [1] was 852 nM, the GI50 [2] was 499 nM and the GI50 [3] was 356 nM. The GI50 (MDA-MB-468) was 662 nM, the GI50 [4] was 170 nM and the GI50 (786-0) was 850 nM. It also gave a GI50 (UACC-62) of 507 nM, a GI50 (CAKI-1) of 580 nM and a GI50 (IGROV-1) of 807 nM. It also gave a GI50 [5] of 334 nM, a GI50 (NCI-H23) of 3090 nM and a GI50 (SK-OV-3) of 656 nM. The GI50 (HOP-62) was 775 nM, the GI50 [6] was 1090 nM and the GI50 (KM12) was 508 nM. It also gave a GI50 (NCI-H226) of 1100 nM, a GI50 (UACC-257) of 16400 nM and a GI50 (MDA-MB-435) of 78 nM. It also gave a GI50 (SNB-19) of 584 nM, a GI50 (NCI-H522) of 436 nM and a GI50 (Malme-3M) of 413 nM. For the same molecule, the GI50 (A498) was 408 nM, the GI50 (SW-620) was 444 nM and the GI50 (UO-31) was 1150 nM. It also gave a GI50 (DU-145) of 1860 nM, a GI50 (MCF7) of 373 nM and a GI50 (HL-60(TB)) of 356 nM. For the same molecule, the GI50 (SK-MEL-2) was 767 nM, the GI50 (SF-268) was 861 nM and the GI50 (TK-10) was 8460 nM. For the same molecule, the GI50 (SNB-75) was 475 nM, the GI50 (HCT-15) was 402 nM and the GI50 (SR) was 94 nM. For the same molecule, the GI50 (OVCAR-3) was 429 nM, the GI50 (U-251) was 668 nM and the GI50 [7] was 895 nM. For the same molecule, the GI50 (SK-MEL-5) was 345 nM, the GI50 (PC-3) was 524 nM and the GI50 (HT-29) was 375 nM. The GI50 (K562) was 267 nM, the GI50 (T47D) was 693 nM and the GI50 (OVCAR-8) was 2050 nM. The GI50 (MDA-MB-231) was 1170 nM, the GI50 [8] was 329 nM and the GI50 [9] was 273 nM. For the same molecule, the GI50 [10] was 406 nM, the GI50 [11] was 700 nM and the GI50 [12] was 511 nM. For the same molecule, the GI50 (ACHN) was 863 nM, the GI50 (M14) was 479 nM and the GI50 (SK-MEL-28) was 837 nM. It also gave a GI50 (CCRF-CEM) of 425 nM, a GI50 (A549) of 615 nM and a GI50 (NCI-H460) of 416 nM. For the same molecule, the GI50 (OVCAR-4) was 1150 nM, the GI50 (HCT-116) was 522 nM and the GI50 (OVCAR-5) was 2940 nM. The GI50 (NCI-H322M) was 15900 nM and the GI50 (SN12C) was 4090 nM.
